# Calls of active or inactive are those of the source. The calls are words filed in the database; no cut-off is given here.
# Columns and labels:
# [1] = target: T1, Peroxisome proliferator-activated receptor gamma (Homo sapiens) (UniProt P37231); experiment: Transactivation of GAL4 DBD-fused human PPARgamma LBD expressed in HEK293 cells at 10 uM after 24 hrs by luciferase reporter gene assay relative to pioglitazone; format: cell-based
# T1 sequence (whole entry): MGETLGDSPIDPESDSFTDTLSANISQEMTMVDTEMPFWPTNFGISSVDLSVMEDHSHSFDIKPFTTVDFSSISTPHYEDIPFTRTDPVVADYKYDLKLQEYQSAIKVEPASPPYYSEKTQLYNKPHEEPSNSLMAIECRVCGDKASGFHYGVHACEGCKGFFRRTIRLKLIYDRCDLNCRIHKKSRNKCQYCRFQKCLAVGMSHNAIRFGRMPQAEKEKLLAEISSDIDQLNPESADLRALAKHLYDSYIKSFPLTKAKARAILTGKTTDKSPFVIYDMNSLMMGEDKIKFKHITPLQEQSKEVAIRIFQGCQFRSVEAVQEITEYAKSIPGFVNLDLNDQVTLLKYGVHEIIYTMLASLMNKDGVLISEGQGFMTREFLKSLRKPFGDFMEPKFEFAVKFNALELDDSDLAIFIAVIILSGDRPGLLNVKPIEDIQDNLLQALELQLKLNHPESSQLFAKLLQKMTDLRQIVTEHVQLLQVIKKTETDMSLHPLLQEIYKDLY
# Outline: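 HEK293(T) cells transiently co-transfected with a Gal4 DBD–human PPARγ LBD hybrid and a Gal4 UAS-driven Renilla luciferase reporter. […] Luciferase activity normalized to Renilla and expressed as fold induction over vehicle; triplicates, repeated at least three times.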
# [2] = Inhibition of soya bean 15-LOX by colorimetric lipoxygenase inhibitor screening assay kit method; set-up: species or system Glycine max
# Outline: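 Soybean 15-LOX activity measured with a colorimetric lipoxygenase inhibitor screening kit per the kit instructions.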
# [3] = target: T2, Prostaglandin G/H synthase 1 (Ovis aries, UniProt P05979); experiment: Inhibition of ovine COX1 catalytic activity using arachidonic acid as substrate pre-incubated for 10 mins followed by substrate addition and measured after 2 mins by ELISA method
# T2 sequence (P05979 whole entry): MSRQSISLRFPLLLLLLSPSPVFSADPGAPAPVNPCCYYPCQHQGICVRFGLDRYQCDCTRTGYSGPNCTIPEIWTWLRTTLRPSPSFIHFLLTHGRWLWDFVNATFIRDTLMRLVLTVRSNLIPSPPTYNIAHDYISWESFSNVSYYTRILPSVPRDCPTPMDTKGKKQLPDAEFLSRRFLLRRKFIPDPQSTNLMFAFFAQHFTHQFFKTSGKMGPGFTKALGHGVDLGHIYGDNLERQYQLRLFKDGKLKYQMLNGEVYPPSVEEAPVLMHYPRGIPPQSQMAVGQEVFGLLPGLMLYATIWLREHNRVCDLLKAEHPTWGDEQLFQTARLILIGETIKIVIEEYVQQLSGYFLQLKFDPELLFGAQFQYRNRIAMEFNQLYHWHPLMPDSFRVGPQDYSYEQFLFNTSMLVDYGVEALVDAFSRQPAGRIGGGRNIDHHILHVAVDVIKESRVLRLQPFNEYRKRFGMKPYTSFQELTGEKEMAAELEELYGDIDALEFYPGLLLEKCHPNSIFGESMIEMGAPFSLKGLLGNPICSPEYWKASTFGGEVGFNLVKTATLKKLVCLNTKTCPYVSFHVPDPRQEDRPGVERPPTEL
# [4] = species on record: Rattus norvegicus; experiment: Antidiabetic activity in Wistar rat hemi-diaphragm at 2 mg assessed as increase in glucose uptake in absence of insulin by GOD/POD enzymatic method; format: functional, tissue-based
# Outline: (§1)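 Wistar rats (150-250 g), fasted overnight, euthanized under ether; diaphragms removed and halved, each half weighed. Glucose in the working solution measured before and after incubation, and uptake taken as initial minus final content at 2 mg drug; expressed as mg/dl/45 min, mean ± SEM.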
# [5] = species on record: Rattus norvegicus; experiment: Antidiabetic activity in Wistar rat hemi-diaphragm at 2 mg assessed as increase in insulin-induced glucose uptake by GOD/POD enzymatic method; format: functional, tissue-based; outline: as §1
# [6] = tested on: THP-1; experiment: Inhibition of PMA-induced human THP1 monocytes differentiation in to macrophages assessed as macrophage metabolic activity up to 300 uM preincubated for 6 hrs before PMA stimulation; format: functional, cell-based
# Outline: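 THP-1 cells grown in RPMI-1640 with 10% FBS and seeded at 2×10^5 cells/ml. Drug concentrations applied for 6 h before differentiation with PMA 25 ng/ml for 24 h; wells washed 3x with PBS. Attached cells quantified by MTS viability readout, with a no-PMA blank, normalized to DMSO-pretreated PMA cells. Viability at each drug concentration checked separately over 30 h.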
# [7] = tested on: THP-1; experiment: Inhibition of PMA-induced human THP1 monocytes differentiation in to macrophages assessed as macrophage metabolic activity preincubated for 6 hrs before PMA stimulation
# [8] = tested on: Rattus norvegicus; experiment: Antiinflammatory activity in rat acute inflammation model assessed as inhibition of formalin-induced paw edema at 5 mg/kg, po measured after 4 hrs relative to control; format: functional
# Outline: (§2)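 Adult female albino rats, 150-250 g, acclimatized 1 week. Compounds given orally at 5 mg/kg body weight; percentage edema inhibition measured after 4 h. Celecoxib and diclofenac sodium served as positive controls.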
# [9] = tested on: Rattus norvegicus; experiment: Antiinflammatory activity in rat acute inflammation model assessed as inhibition of formalin-induced paw edema at 5 mg/kg, po measured after 4 hrs relative to celecoxib; format: functional; outline: as §2
structure (smiles),measurement,setting,value
O=C1NC(=O)/C(=C/c2ccc(OCc3cn(Cc4ccc(Br)cc4)nn3)cc2)S1,Activity,[1],25 to 45%
O=C1NC(=S)S/C1=C\c1ccc(OCc2cn(CC(=O)c3ccc(Cl)cc3)nn2)cc1,IC50,[2],4.22 µM
same,IC50,[3],12.4 µM
CCc1ccc(CCOc2ccc(CC3SC(=O)NC3=O)cc2)nc1 (centres undefined),Activity,[4],Active
same,Activity,[5],Active
same,inhibition,[6],inactive
O=C1NC(=O)/C(=C/c2ccc(OCc3cn(-c4ccc(Br)cc4)nn3)cc2)S1,Activity,[1],25 to 45%
O=C1NC(=O)/C(=C/c2ccc(OCc3cn(CC(=O)c4ccc(Br)cc4)nn3)cc2)S1,Activity,[4],Active
same,Activity,[5],Active
same,IC50,[2],4.97 µM
same,IC50,[3],13.6 µM
O=c1c(O)c(-c2ccc(O)c(O)c2)oc2cc(O)cc(O)c12 [QUERCETIN],IC50,[2],3.27 µM
C#CCOc1ccc(/C=C2\SC(=S)NC2=O)cc1,Activity,[1],25 to 45%
O=C1NC(=O)/C(=C/c2ccc(OCc3cn(CC(=O)c4ccc(Cl)cc4)nn3)cc2)S1,IC50,[3],10.9 µM
COc1ccc(-n2cc(COc3ccc(/C=C4\SC(=O)NC4=O)cc3)nn2)cc1,Activity,[1],25 to 45%
O=C(O)Cc1ccccc1Nc1c(Cl)cccc1Cl [DICLOFENAC],IC50,[7],143 µM
CC(Cc1ccc(O)c(O)c1)C(C)Cc1ccc(O)c(O)c1 (centres undefined) [NORDIHYDROGUAIARETIC ACID],IC50,[2],10.2 µM
Cc1ccc(-c2cc(C(F)(F)F)nn2-c2ccc(S(N)(=O)=O)cc2)cc1 [CELECOXIB],inhibition in vivo at 5 mg/kg,[8],36.8%
O=C1NC(=S)S/C1=C\c1ccc(OCc2cn(CC(=O)c3ccc(Br)cc3)nn2)cc1,Activity,[4],Active
same,Activity,[5],Active
same,IC50,[2],4.34 µM
same,IC50,[3],14.9 µM
O=C(O)Cc1ccccc1Nc1c(Cl)cccc1Cl [DICLOFENAC SODIUM],inhibition in vivo at 5 mg/kg,[8],52.1%
same,inhibition in vivo at 5 mg/kg,[9],205%

# — ChEMBL document CHEMBL4390656, “Shooting three inflammatory targets with a single bullet: Novel multi-targeting anti-inflammatory glitazones” (Eur J Med Chem, 2019)
